Source: ChEMBL document CHEMBL1139766, “Discovery of potent and orally bioavailable heterocycle-based beta3-adrenergic receptor agonists, potential therapeutics for the treatment of obesity” (Bioorg Med Chem Lett, 2007)

Legend:
[1] = biological target: T1, Beta-3 adrenergic receptor (Homo sapiens, UniProt P13945); experiment: Agonist activity at human adrenergic beta-3 receptor expressed in CHO cells assessed as cAMP production; format: functional, cell-based
In short: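 cAMP accumulation measured in CHO cells expressing cloned human β3-AR. Potency given as EC50; intrinsic activity (IA) expressed as % of isoproterenol maximum. Compounds with EC50 < 100 nM and IA > 50% tested at least twice in functional assays.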
Target sequence in this assay (P13945 whole entry): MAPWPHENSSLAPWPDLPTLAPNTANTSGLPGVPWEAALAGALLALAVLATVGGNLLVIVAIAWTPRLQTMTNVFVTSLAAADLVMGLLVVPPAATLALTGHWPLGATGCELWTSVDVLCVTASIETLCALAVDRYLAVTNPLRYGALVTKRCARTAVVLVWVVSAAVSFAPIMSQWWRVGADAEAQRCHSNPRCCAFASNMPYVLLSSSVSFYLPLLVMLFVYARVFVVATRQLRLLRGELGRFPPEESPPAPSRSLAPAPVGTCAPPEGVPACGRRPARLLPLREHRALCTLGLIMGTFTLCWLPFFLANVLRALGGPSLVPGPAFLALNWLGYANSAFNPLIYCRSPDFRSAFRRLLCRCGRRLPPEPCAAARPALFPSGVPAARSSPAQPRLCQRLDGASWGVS

[2] = biological target: T1, Beta-3 adrenergic receptor; experiment: Intrinsic activity at human adrenergic beta-3 receptor expressed in CHO cells assessed as cAMP production relative to isoproterenol; format: functional, cell-based
In short: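 Functional readout was cAMP levels in Chinese hamster ovary cells expressing the cloned human β3 receptor. Intrinsic activity is given as a percentage of the isoproterenol maximum. Compounds with EC50 < 100 nM and IA > 50% were tested at least twice.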
Target sequence in this assay (P13945 whole entry, looked up): as the sequence (P13945 whole entry) above

[3] = biological target: Beta-1 adrenergic receptor (Homo sapiens, UniProt P08588); experiment: Displacement of [125I]iodocyanopindolol from human adrenergic beta-1 receptor expressed in CHO cells; format: cell-based
Beta-1 adrenergic receptor, sequence (P08588 whole entry): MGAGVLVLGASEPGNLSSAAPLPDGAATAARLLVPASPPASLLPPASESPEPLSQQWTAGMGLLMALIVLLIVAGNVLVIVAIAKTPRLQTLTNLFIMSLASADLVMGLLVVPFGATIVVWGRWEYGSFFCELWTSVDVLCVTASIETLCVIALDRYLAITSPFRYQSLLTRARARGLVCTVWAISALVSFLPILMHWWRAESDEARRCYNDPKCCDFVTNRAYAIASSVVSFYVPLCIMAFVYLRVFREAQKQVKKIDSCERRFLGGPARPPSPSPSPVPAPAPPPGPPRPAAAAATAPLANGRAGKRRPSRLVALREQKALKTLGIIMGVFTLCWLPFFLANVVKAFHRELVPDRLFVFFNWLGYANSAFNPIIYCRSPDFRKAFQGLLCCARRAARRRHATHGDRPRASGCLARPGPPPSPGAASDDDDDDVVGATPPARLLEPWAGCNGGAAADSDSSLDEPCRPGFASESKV

[4] = biological target: Beta-2 adrenergic receptor (Homo sapiens, UniProt P07550); experiment: Displacement of [125I]iodocyanopindolol from human adrenergic beta-2 receptor expressed in CHO cells; format: cell-based
Beta-2 adrenergic receptor, sequence (P07550 whole entry): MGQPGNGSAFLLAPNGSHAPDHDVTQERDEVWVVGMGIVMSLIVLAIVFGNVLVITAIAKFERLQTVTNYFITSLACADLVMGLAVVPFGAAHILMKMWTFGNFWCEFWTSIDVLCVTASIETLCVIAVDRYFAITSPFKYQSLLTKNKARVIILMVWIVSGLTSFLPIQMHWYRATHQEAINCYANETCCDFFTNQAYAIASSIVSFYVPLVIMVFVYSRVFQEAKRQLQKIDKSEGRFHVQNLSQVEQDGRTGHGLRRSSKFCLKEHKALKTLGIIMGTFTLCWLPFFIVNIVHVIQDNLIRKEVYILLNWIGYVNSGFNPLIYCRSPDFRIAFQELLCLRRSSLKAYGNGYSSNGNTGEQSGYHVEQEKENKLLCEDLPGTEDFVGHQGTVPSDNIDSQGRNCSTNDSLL

Homo sapiens = species: Homo sapiens; experiment: Selectivity for human adrenergic beta-3 receptor over human adrenergic beta-1 receptor
In short: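 Selectivity came from radioligand binding on membranes of CHO cells expressing cloned human β1 or β3 receptors, using 125I-iodocyanopindolol. The β3 value is the high-affinity agonist-site KiH, taken from a two-site competition fit. The ratio is β1 Ki over β3 Ki.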

[5] = Clearance in rat; format: ADME, organism-based; settings: in vivo
[6] = Volume of distribution at steady state in dog; format: ADME, organism-based, Canis lupus familiaris; settings: in vivo, read-out: Vdss
Rattus norvegicus [7] = experiment: Increase in oxygen consumption in rat at 10 mg/kg, po after 120 mins; format: functional
In short: (§1)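 Rats dosed orally (0.3, 1, 3, 10 mg/kg). Baseline O2 consumption recorded every 10 min for 3 h, then dosing with compound or vehicle and 2 h further recording. Values excluded when ambulatory activity was >100 counts/10 min, along with the first five values of the run and the first value after dosing. Change taken over 0–120 min.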

[8] = Half life in rat; format: ADME, organism-based; settings: in vivo
In short: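 Half-life determined after IV dosing in rat.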

[9] = Oral bioavailability in dog; format: ADME, organism-based, Canis lupus familiaris; settings: in vivo
[10] = Oral bioavailability in rat; format: ADME, organism-based; settings: in vivo
[11] = Clearance in dog; format: ADME, organism-based, Canis lupus familiaris; settings: in vivo
Rattus norvegicus [12] = species: Rattus norvegicus; experiment: Increase in oxygen consumption in rat after 120 mins; format: functional; settings: 2 h; in short: as §1
[13] = Half life in dog; format: ADME, organism-based, Canis lupus familiaris; settings: in vivo
In short: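 Half-life determined after IV dosing in dog.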

[14] = Volume of distribution at steady state in rat; format: ADME, organism-based; settings: in vivo, read-out: Vdss
Rattus norvegicus [15] = experiment: Increase in oxygen consumption in rat at 0.3 mg/kg, po after 120 mins; format: functional; in short: as §1
Rattus norvegicus [16] = experiment: Increase in oxygen consumption in rat at 3 mg/kg, po after 120 mins; format: functional; in short: as §1
Rattus norvegicus [17] = experiment: Increase in heart rate in rat at 10 mg/kg; format: functional
Rattus norvegicus [18] = experiment: Increase in oxygen consumption in rat at 1.0 mg/kg, po after 120 mins; format: functional; in short: as §1
[19] = biological target: Beta-3 adrenergic receptor (Rattus norvegicus) (UniProt P26255); experiment: Intrinsic activity at rat adrenergic beta-3 receptor assessed as cAMP production relative to isoproterenol; format: functional
Beta-3 adrenergic receptor (Rattus norvegicus), sequence (P26255 whole entry): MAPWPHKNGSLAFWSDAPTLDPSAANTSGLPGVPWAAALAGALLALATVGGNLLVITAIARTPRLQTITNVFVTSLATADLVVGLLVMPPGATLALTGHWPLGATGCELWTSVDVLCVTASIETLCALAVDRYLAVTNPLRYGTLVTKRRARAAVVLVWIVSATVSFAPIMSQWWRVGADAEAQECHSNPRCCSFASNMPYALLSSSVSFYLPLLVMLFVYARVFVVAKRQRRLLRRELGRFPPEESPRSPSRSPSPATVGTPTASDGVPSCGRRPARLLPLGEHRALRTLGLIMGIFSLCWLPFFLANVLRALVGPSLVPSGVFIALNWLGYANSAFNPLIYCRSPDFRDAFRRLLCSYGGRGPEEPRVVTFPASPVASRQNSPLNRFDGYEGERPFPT

[20] = biological target: Beta-3 adrenergic receptor (Rattus norvegicus, UniProt P26255); experiment: Agonist activity at rat adrenergic beta-3 receptor assessed as cAMP production; format: functional
Beta-3 adrenergic receptor (Rattus norvegicus, UniProt P26255), sequence (P26255 whole entry): as above

[21] = Solubility in phosphate buffer at pH 6.5; format: physicochemical
In short: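 Solubility measured in phosphate buffer at pH 6.5.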

SMILES	EC50 [1] [µM]	Intrinsic activity [2] [%]	Ki [3] [µM]	other results
Cc1ocnc1-c1ccc(OCCNC[C@H](O)c2cccnc2)cc1	0.309	80	0.17	
O[C@@H](CNCCOc1ccc(-c2cnco2)cc1)c1cccnc1	0.2	98		
O[C@@H](CNCCOc1ccc(-c2csc(C3CCCC3)n2)cc1)c1cccnc1	0.29	159	0.13	
Cc1nc(-c2ccc(OCCNC[C@H](O)c3cccnc3)cc2)c(C)o1	0.606	75	1.55	
O[C@@H](CNCCOc1ccc(-c2cocn2)cc1)c1cccnc1	0.02	94	0.2	clearance [5]: 13 mL/min/kg; Vd [6]: 2.8 L/kg; Activity (Rattus norvegicus [7]): 42%; half-life [8]: 1.4 h; bioavailability [9]: 59%; bioavailability [10]: 66%; clearance [11]: 6 mL/min/kg; ED20 (Rattus norvegicus [12]): 2 mg/kg; half-life [13]: 5.1 h; Vd [14]: 0.89 L/kg; Activity (Rattus norvegicus [15]): 8%; Ki [4]: 0.01 µM; Ratio Ki (Homo sapiens): 20; Activity (Rattus norvegicus [16]): 29%; Activity (Rattus norvegicus [17]): 10%; Activity (Rattus norvegicus [18]): 11%
CC(C)c1nc(-c2ccc(OCCNC[C@H](O)c3cccnc3)cc2)co1	0.057	135	0.36	Ki [4]: 0.049 µM; Ratio Ki (Homo sapiens): 7.4
Cc1nc(-c2ccc(OCCNC[C@H](O)c3cccnc3)cc2)co1	0.037	111	0.4	Ki [4]: 0.021 µM; Ratio Ki (Homo sapiens): 19
Cc1nc(-c2ccc(CCNC[C@H](O)c3cccnc3)cc2)cs1	1.36	55		
O[C@@H](CNCCOc1ccc(-c2csc(-c3cccnc3)n2)cc1)c1cccnc1	0.12	121	0.12	
Cc1nc(-c2ccc(OCCNC[C@H](O)c3cccnc3)cc2)cs1	0.17	106	0.1	Activity (Rattus norvegicus [7]): 32%; Intrinsic activity [19]: 113%; EC50 [20]: 0.013 µM; Ki [4]: 0.12 µM; Ratio Ki (Homo sapiens): 0.8; Activity (Rattus norvegicus [16]): 20%
O[C@@H](CNCCOc1ccc(-c2csc(-c3ccccc3)n2)cc1)c1cccnc1	0.58	53	0.15	Ki [4]: 0.5 µM
CCc1nc(-c2ccc(OCCNC[C@H](O)c3cccnc3)cc2)cs1	0.17	106	0.037	
OCc1nc(-c2ccc(OCCNC[C@H](O)c3cccnc3)cc2)co1	0.042	94	0.27	Ki [4]: 0.03 µM; Ratio Ki (Homo sapiens): 8.6
CCc1nc(-c2ccc(CCNC[C@H](O)c3cccnc3)cc2)cs1	2.25	80		
O[C@@H](CNCCOc1ccc(-c2cscn2)cc1)c1cccnc1	0.027	85	0.14	solubility [21]: > 10000 µg/mL; Intrinsic activity [19]: 104%; EC50 [20]: 0.026 µM; Ki [4]: 0.01 µM; Ratio Ki (Homo sapiens): 14.2; Activity (Rattus norvegicus [16]): 11%
O[C@@H](CNCCOc1ccc(-c2coc(COCc3ccccc3)n2)cc1)c1cccnc1	0.22	137	0.05	
O[C@@H](CNCCOc1ccc(-c2csc(-c3ccncc3)n2)cc1)c1cccnc1	0.065	106	0.097	

Second part, led by results:

EC50 [1] [µM]	Intrinsic activity [2] [%]	Ki [3] [µM]	SMILES	other results
0.49	70		CS(=O)(=O)Nc1cc([C@@H](O)CNCCc2ccc(-c3csc(-c4ccccc4)n3)cc2)ccc1Cl	
0.057	133	0.4	CCc1nc(-c2ccc(OCCNC[C@H](O)c3cccnc3)cc2)co1	Ki [4]: 0.037 µM; Ratio Ki (Homo sapiens): 11
1.19	106		O[C@@H](CNCCc1ccc(-c2csc(-c3cccnc3)n2)cc1)c1cccnc1	
0.2	150	0.1	O[C@@H](CNCCOc1ccc(-c2csc(C(F)(F)F)n2)cc1)c1cccnc1	
0.047	110	0.21	COCc1nc(-c2ccc(OCCNC[C@H](O)c3cccnc3)cc2)co1	
0.52	24		O[C@@H](CNCCOc1ccc(-c2ncco2)cc1)c1cccnc1	
	92		O=S(=O)(Nc1ccc(CCNC[C@H](O)c2cccnc2)cc1)c1ccc(-c2nc(-c3ccc(C(F)(F)F)cc3)cs2)cc1	
2.74	108		O[C@@H](CNCCc1ccc(-c2csc(-c3ccccc3)n2)cc1)c1cccnc1	
4.49	94		O[C@@H](CNCCc1ccc(-c2csc(C(F)(F)F)n2)cc1)c1cccnc1	
0.13	95		CCc1nc(-c2ccc(CCNC[C@H](O)c3ccc(Cl)c(NS(C)(=O)=O)c3)cc2)cs1	
0.23	121		Cc1nc(-c2ccc(CCNC[C@H](O)c3ccc(Cl)c(NS(C)(=O)=O)c3)cc2)cs1	
